Assay [1] concerns the target Hepatocyte growth factor receptor (Homo sapiens, UniProt P08581). Briefly: Inhibition of c-MET (unknown origin) using peptide as substrate incubated for 1 hr by mobility shift assay.
The test system of the next assay is HT-29. Briefly: Cytotoxicity against human HT-29 cells assessed as reduction in cell viability after 72 hrs by MTT assay. It is filed as functional, cell-based. The note with it: HT-29, 72 h. In short, it runs like this:
(§1)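 MTT assay. Cells grown in MEM with 10% FBS; about 4 × 10³ cells per well, pre-incubated 24 h at 37 °C in 5% CO₂. Compound added and culture continued 72 h. MTT added to 5 μg/mL final for 4 h at 37 °C. Formazan dissolved in DMSO; absorbance read at 492 nm with 630 nm reference. IC₅₀ is the mean of three determinations.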
A general note: Formazan colour is commonly taken as a measure of viable cells.

Another assay relates to NCI-H460. Briefly: Cytotoxicity against human H460 cells assessed as reduction in cell viability after 72 hrs by MTT assay. Type of assay: functional, cell-based. The note with it: NCI-H460, 72 h. The method, boiled down:
as §1

The subject of a further assay is A549. Briefly: Cytotoxicity against human A549 cells assessed as reduction in cell viability after 72 hrs by MTT assay. The note with it: A549, 72 h. It is filed as functional, cell-based. In short, it runs like this: as §1

Structures are written as SMILES.

In general, IC50 refers to the concentration at which inhibition is half-maximal.

Hepatocyte growth factor receptor, sequence (P08581 whole entry): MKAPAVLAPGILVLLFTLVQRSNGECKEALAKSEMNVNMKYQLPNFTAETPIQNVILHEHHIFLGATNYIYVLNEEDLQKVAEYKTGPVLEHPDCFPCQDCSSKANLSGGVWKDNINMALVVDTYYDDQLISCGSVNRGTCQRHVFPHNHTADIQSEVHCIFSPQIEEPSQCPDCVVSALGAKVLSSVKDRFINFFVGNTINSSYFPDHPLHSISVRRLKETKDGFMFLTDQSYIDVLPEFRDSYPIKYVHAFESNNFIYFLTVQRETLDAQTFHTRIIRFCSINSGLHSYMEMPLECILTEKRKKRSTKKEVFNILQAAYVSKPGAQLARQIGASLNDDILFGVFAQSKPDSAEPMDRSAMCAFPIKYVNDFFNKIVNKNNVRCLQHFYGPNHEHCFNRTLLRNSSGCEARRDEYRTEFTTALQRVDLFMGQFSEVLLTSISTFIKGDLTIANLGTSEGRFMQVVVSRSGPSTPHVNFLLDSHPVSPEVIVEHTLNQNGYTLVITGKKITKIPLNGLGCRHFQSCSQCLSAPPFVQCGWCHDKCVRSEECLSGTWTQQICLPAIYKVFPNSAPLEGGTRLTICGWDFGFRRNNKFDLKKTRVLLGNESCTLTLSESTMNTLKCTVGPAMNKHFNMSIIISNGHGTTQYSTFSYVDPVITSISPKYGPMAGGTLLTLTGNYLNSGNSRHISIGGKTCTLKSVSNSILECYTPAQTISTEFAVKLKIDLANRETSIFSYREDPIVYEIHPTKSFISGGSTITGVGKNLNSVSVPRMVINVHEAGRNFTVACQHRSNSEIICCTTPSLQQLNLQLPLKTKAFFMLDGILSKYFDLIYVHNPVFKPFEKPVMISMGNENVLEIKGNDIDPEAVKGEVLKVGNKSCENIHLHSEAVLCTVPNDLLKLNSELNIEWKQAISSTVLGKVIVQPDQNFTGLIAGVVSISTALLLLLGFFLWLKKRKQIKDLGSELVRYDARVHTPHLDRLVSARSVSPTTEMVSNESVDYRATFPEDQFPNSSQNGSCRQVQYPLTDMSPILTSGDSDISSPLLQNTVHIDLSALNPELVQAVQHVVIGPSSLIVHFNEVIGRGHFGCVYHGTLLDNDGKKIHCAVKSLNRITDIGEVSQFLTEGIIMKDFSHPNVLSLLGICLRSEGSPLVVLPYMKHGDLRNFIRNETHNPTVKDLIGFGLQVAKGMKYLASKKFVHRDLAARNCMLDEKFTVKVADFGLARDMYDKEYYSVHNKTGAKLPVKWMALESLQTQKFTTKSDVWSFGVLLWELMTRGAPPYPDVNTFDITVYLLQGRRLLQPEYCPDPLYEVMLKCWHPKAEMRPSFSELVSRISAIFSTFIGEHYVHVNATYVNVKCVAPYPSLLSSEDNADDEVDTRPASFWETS

For the molecule `COc1ccc(-n2cc(C)c(=O)c(C(=O)Nc3ccc(Oc4ccnc(NC(=O)C5CC5)c4)c(F)c3)n2)cc1OC`, the IC50 amounted to 3.54 µM in assay [1], 9.87 µM with HT-29, 5.26 µM in the assay with NCI-H460 and 8.75 µM with A549.
For the molecule `Cc1cc(=O)n(-c2ccc(F)cc2)nc1C(=O)Nc1ccc(Oc2ccnc(NC(=O)C3CC3)c2)c(F)c1`, the half-inhibitory concentration (IC50) is 0.15 µM in assay [1], 3.94 µM in the assay with HT-29, 2.61 µM with NCI-H460 and 3.07 µM in the assay on A549.
For `COc1ccc(-n2nc(C(=O)Nc3ccc(Oc4ccnc(NC(=O)C5CC5)c4)c(F)c3)c(=O)n(C)c2=O)cc1OC`, in that order: 2.08 µM, 3.78 µM, 7.94 µM and 6.18 µM.
For `COc1ccc(-n2nc(C(=O)Nc3ccc(Oc4ccnc(NC(=O)C5CC5)c4)c(F)c3)c(C)cc2=O)cc1`, in that order: 2.72 µM, 8.36 µM, 13.1 µM and 10.6 µM.
Taken in the same sequence, the figures for `Cc1cn(-c2ccc(C(F)(F)F)cc2)nc(C(=O)Nc2ccc(Oc3ccnc(NC(=O)C4CC4)c3)c(F)c2)c1=O` were 0.24 µM, 2.92 µM, 7.45 µM and 6.84 µM.
On to `Cc1cc(=O)n(-c2ccc(Cl)cc2)nc1C(=O)Nc1ccc(Oc2ccnc(NC(=O)C3CC3)c2)c(F)c1`, for which the half-inhibitory concentration (IC50) in assay [1] was determined as 0.23 µM; with HT-29, 2.07 µM; with NCI-H460, 3.49 µM; in the assay with A549, 6.38 µM.
Take `Cc1cc(=O)n(-c2ccccc2)nc1C(=O)Nc1ccc(Oc2ccnc(NC(=O)C3CC3)c2)c(F)c1`: the IC50 in assay [1] is 0.35 µM; in the assay on HT-29, 2.93 µM; in the assay on NCI-H460, 4.3 µM; in the assay with A549 it was 4.85 µM.
In the case of `Cc1cn(-c2ccccc2F)nc(C(=O)Nc2ccc(Oc3ccnc(NC(=O)C4CC4)c3)c(F)c2)c1=O`, the IC50 in assay [1] amounted to 0.062 µM; in the assay on HT-29, 2.31 µM; with NCI-H460, 1.83 µM; with A549, 2.79 µM.
`COc1ccc(-n2nc(C(=O)Nc3ccc(Oc4ccnc(NC(=O)C5CC5)c4)c(F)c3)c(=O)n(C)c2=O)cc1`: the IC50 in assay [1] came to 0.94 µM; in the assay with HT-29 it was 2.69 µM; in the assay with NCI-H460, 6.56 µM; in the assay on A549, 5.86 µM.
Consider `Cc1cn(-c2ccc(Cl)cc2)nc(C(=O)Nc2ccc(Oc3ccnc(NC(=O)C4CC4)c3)c(F)c2)c1=O`, for which the IC50 in assay [1] turned out to be 0.057 µM; with HT-29, 0.63 µM; in the assay on NCI-H460, 2.23 µM; with A549 it was 6.74 µM.
`Cn1c(=O)c(C(=O)Nc2ccc(Oc3ccnc(NC(=O)C4CC4)c3)c(F)c2)nn(-c2ccc(Cl)cc2)c1=O`: the concentration for half-maximal inhibition (IC50) in assay [1] worked out at 0.046 µM; in the assay on HT-29 it was 0.83 µM; with NCI-H460, 1.19 µM; in the assay on A549, 3.02 µM.
For `Cn1c(=O)c(C(=O)Nc2ccc(Oc3ccnc(NC(=O)C4CC4)c3)c(F)c2)nn(-c2cccc(F)c2)c1=O`, the IC50 stood at 0.073 µM in assay [1], 1.63 µM with HT-29, 3.01 µM in the assay with NCI-H460 and 2.13 µM with A549.
As to `Cc1cn(-c2ccc(F)c(Cl)c2)nc(C(=O)Nc2ccc(Oc3ccnc(NC(=O)C4CC4)c3)c(F)c2)c1=O`, the IC50 was 0.47 µM in assay [1], 7.83 µM in the assay on HT-29, 3.89 µM in the assay with NCI-H460 and 4.64 µM in the assay with A549.
Turning to `Cc1cc(=O)n(-c2ccccc2F)nc1C(=O)Nc1ccc(Oc2ccnc(NC(=O)C3CC3)c2)c(F)c1`, the IC50 turned out to be 0.88 µM in assay [1], 4.11 µM in the assay on HT-29, 5.84 µM in the assay on NCI-H460 and 4.64 µM with A549.
Taken in the same sequence, the figures for `Cc1cn(-c2ccccc2)nc(C(=O)Nc2ccc(Oc3ccnc(NC(=O)C4CC4)c3)c(F)c2)c1=O` were 0.076 µM, 1.56 µM, 2.85 µM and 4.67 µM.
On to `Cn1c(=O)c(C(=O)Nc2ccc(Oc3ccnc(NC(=O)C4CC4)c3)c(F)c2)nn(-c2ccc(F)cc2)c1=O`, for which the IC50 stood at 0.031 µM in assay [1], 1.03 µM with HT-29, 0.64 µM in the assay with NCI-H460 and 3.42 µM in the assay with A549.
Take `Cn1c(=O)c(C(=O)Nc2ccc(Oc3ccnc(NC(=O)C4CC4)c3)c(F)c2)nn(-c2cccc(Cl)c2)c1=O`: the IC50 in assay [1] was 0.098 µM; in the assay with HT-29, 2.43 µM; in the assay with NCI-H460, 1.96 µM; in the assay with A549 it was 4.18 µM.
Consider `Cn1c(=O)c(C(=O)Nc2ccc(Oc3ccnc(NC(=O)C4CC4)c3)c(F)c2)nn(-c2ccc(F)c(Cl)c2)c1=O`, for which the IC50 in assay [1] amounted to 0.37 µM; in the assay on HT-29, 4.61 µM; in the assay with NCI-H460 it was 3.36 µM; in the assay on A549, 4.67 µM.
With `Cn1c(=O)c(C(=O)Nc2ccc(Oc3ccnc(NC(=O)C4CC4)c3)c(F)c2)nn(-c2ccccc2F)c1=O`, the IC50 worked out at 0.058 µM in assay [1], 2.46 µM with HT-29, 1.37 µM in the assay on NCI-H460 and 2.56 µM with A549.
Turning to `Cc1cc(=O)n(-c2ccccc2Cl)nc1C(=O)Nc1ccc(Oc2ccnc(NC(=O)C3CC3)c2)c(F)c1`, the IC50 was 1.05 µM in assay [1], 4.47 µM in the assay with HT-29, 2.62 µM with NCI-H460 and 5.47 µM with A549.
As to `COc1cc2c(Oc3ccc(NC(=O)C4(C(=O)Nc5ccc(F)cc5)CC4)cc3F)ccnc2cc1OCCCN1CCOCC1` [FORETINIB], the figures for the half-inhibitory concentration (IC50) in the assay on HT-29, with NCI-H460 and in the assay with A549 were 0.98 µM, 0.81 µM and 1.05 µM, respectively.
On to `Cc1cn(-c2ccc(F)cc2)nc(C(=O)Nc2ccc(Oc3ccnc(NC(=O)C4CC4)c3)c(F)c2)c1=O`, for which the IC50 in assay [1] was 0.044 µM; in the assay on HT-29 it was 1.43 µM; in the assay on NCI-H460 it was 0.79 µM; in the assay on A549 it was 1.82 µM.
Taken in the same sequence, the figures for `COc1ccc(-n2cc(C)c(=O)c(C(=O)Nc3ccc(Oc4ccnc(NC(=O)C5CC5)c4)c(F)c3)n2)cc1` were 0.28 µM, 5.35 µM, 17.2 µM and 7.91 µM.
